# Screening results (PubChem BioAssay)
# NR2E3 ag-1: NR2E3 agonists in two-hybrid cells, primary screen, cell-based, luminescence, CHO-S, Gal4-NCOR/VP16-NR2E3; Photoreceptor-specific nuclear receptor (Homo sapiens), Q9Y5X4; luciferase; inhibition of corepressor binding, % at 3.98 µM; 360,000 tested, 0.35% active; AID 602229, 2012;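 active = inhibition above the mean of all tested compounds plus 3 SD, cut at about 70% in these data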;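 also: 0% = DMSO with NR2E3 transfected cells and 100% = cells lacking NR2E3 construct; higher means lower luciferase signal from less NR2E3 corepressor binding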
# Target sequence (Q9Y5X4 whole entry, looked up, the tested form may be a part): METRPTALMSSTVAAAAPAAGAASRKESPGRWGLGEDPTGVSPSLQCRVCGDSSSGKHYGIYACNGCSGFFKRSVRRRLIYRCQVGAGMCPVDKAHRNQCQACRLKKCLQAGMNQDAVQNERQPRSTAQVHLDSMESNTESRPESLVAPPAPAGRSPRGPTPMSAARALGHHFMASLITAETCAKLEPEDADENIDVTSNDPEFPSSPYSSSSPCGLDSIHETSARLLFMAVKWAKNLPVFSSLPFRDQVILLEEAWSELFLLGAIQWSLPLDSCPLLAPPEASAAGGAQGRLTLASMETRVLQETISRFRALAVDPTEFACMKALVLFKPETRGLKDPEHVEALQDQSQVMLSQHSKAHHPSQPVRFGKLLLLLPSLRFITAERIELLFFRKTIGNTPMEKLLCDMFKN
# NR2E3 ag-2: inhibitors of NR2E3-RetCOR corepressor binding, primary screen, NR2E3 agonist project, biochemical, TR-FRET, GST-NR2E3, biotin-RetCOR. 320,000 tested, 0.12% active. inhibition of corepressor binding, % at 4.78 µM. Photoreceptor-specific nuclear receptor (Homo sapiens), Q9Y5X4. 1536-well;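 active = percent inhibition above the cutoff of mean plus 3 SD of all tested compounds, set per screening campaign, cut at about 20% in these data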;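 also: 0% = DMSO wells and 100% = biotin wells as full block of FRET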
#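 Test system – NR2E3–RetCOR corepressor complex · Quantity – NR2E3 fusion 1.35 nM · Buffer or medium – Tris pH 7.5 · Incubation – Compound–protein incubation for 5 h at 4 °C · Technique – TR-FRET, Eu(K)-anti-GST donor, streptavidin-D2 acceptor, ex 340, em 617/671 nm · Evaluation – percent inhibition of 671/617 nm emission ratio versus biotin and DMSO controls · Plate – 1536-well format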
# MC4R barr agon: MC4R agonists recruiting beta-arrestin, primary screen, cell-based, luminescence, agonist arm of biased-ligand search; AID 540308, 2011; Melanocortin receptor 4 (Homo sapiens), P32245; 360,000 tested, 0.98% active; U2OS MC4R beta-arrestin complementation; percent of melanotan II response, DMSO zero; activation, % at 8.9 µM;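 active = activation above a per-plate cutoff, the mean activation of sample wells on that plate plus 3 SD, cut at about 8% in these data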
# NR1D1 modulator: modulators of Rev-erb alpha DNA binding, primary screen, biochemical, FITC-DNA, fluorescence polarization, uHTS; 370,000 tested, 0.79% active; Nuclear receptor subfamily 1 group D member 1 (Homo sapiens), P20393; Rev-erbα–FITC-DNA binding, 90 min; activity, % at 10 µM;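 active = activity above about 14%, limit read from the data; passing the limit was not always enough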;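 also: 0% = DMSO wells with 35 nM protein and 100% = DMSO wells with 750 nM protein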
# MC4R antag cAMP: MC4R antagonists of cAMP signaling, primary screen, cell-based, TR-FRET, antagonist arm of biased-ligand search | Melanocortin receptor 4 (Homo sapiens), P32245 | MC4R-expressing cells, MTII-stimulated cAMP, LANCE TR-FRET | inhibition, % at 6.5 µM | 360,000 tested, 0.48% active;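 active = inhibition above its plate's cutoff, the mean of tested wells on that plate plus 3 SD, cut at about 29% in these data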;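 also: 0% = Melanotan II alone and 100% = Melanotan II plus saturating MCL0020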
#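 Assay system: human MC4R-expressing U2OS cells; reagent: Melanotan II stimulation of cells; dosing: 6.5 µM single dose; timing: compound 30 min, challenge 1 h, detection 1 h; signal: TR-FRET cAMP assay; replicates: one well per compound, no replicates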
# PG9 Ab binder: binders of HIV-1 gp120 antibody PG9, primary screen, biochemical, TR-FRET | HIV-1 gp120 / PG9 antibody interaction | TR-FRET gp120-PG9 antibody binding | inhibition, % at 6.7 µM | 360,000 tested, 0.43% active | AID 624416, 2012; in the data active = inhibition above about 8.5%
# MC4R barr conf: MC4R beta-arrestin agonists, retest, confirmation, cell-based, luminescence, U2OS. shares compounds with MC4R barr agon. U2OS MC4R beta-arrestin recruitment; scaled DMSO 0%, Melanotan II 100%. activation, % at 8.9 µM. 2,400 tested, 31% active;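 active = mean activation across replicates above the hit cutoff set in the earlier primary screen, cut at about 8% in these data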
# MOR DOR agonist: agonists of MOR-DOR heterodimerization, counter-screen for MC4R biased agonist project, cell-based, luminescence; shares compounds with MC4R barr agon; U2OS PathHunter beta-arrestin, beta-gal luminescence; percent of deltorphin B response, DMSO zero; activation, % at 9.2 µM; 2,400 tested, 5.8% active;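 active = mean activation across replicates exceeds the hit threshold derived in the earlier primary screen, cut at about 18% in these data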;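 also: 100% = deltorphin B at 0.9 µM final and 0% = DMSO alone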
# Starred values were filed as active, the others as inactive; . = no result given. In the library only some 2.7% were active in any assay of this set; here they are far more common.
SMILES,NR2E3 ag-1,NR2E3 ag-2,MC4R barr agon,NR1D1 modulator,MC4R antag cAMP,PG9 Ab binder,MC4R barr conf,MOR DOR agonist
COc1ccc(NC(=O)CN(C)C(=O)/C=C/c2ccc(OCc3ccccc3)cc2)cc1,7.7,-2.1,19.0*,9.0,-0.6,1.8,8.2,12.2
CCCn1c(=NC(=O)CCS(=O)(=O)c2ccccc2)sc2cc(S(N)(=O)=O)ccc21,31.9,1.6,3.6,4.3,1.7,1.0,.,.
C#CCOc1ccc(/C=C2\SC(=S)N(Cc3cccnc3)C2=O)cc1,22.0,-0.2,12.6*,-3.5,2.3,0.4,3.3,3.3
CC1(C)CN2C(=S)N(c3ccccc3)C(c3ccccc3)N2C1 (centres undefined),-51.6,-0.6,-0.9,-2.3,4.7,-0.2,.,.
COc1cc(CNCCc2ccccc2)cc(Cl)c1OCc1ccccc1,3.8,-2.3,13.5*,4.8,3.8,-0.4,10.4*,12.5
OC1CCN(c2cc(-c3ccccc3)nc3cc(-c4ccc(F)cc4)nn23)CC1,-4.2,4.7,-0.5,1.0,2.0,-0.8,.,.
CCc1ccc(N(C(=O)c2snc(C(N)=O)c2N)C(C(=O)NC2CCCC2)c2ccco2)cc1 (centres undefined),-32.6,3.0,-0.4,-3.0,1.6,0.8,.,.
CC1CCCC(NCC(O)COC(c2ccc(F)cc2)c2ccc(F)cc2)C1C (centres undefined),24.1,3.2,18.0*,2.9,9.0,-0.7,16.2*,23.8*
COc1cc(NC(=O)c2ccc(Cl)cc2Cl)ccc1NC(=O)c1cccs1,1.6,-0.4,21.0*,-0.1,22.8,-0.9,1.4,6.0
Cc1ccc(C(=O)N2CCN(c3ccc(N4CCOCC4)nn3)CC2)cc1,3.2,4.6,0.7,-5.3,-0.1,0.6,.,.
C/C(=N/NS(=O)(=O)c1cc(C)ccc1C)c1ccc2c(c1)OCO2,-15.1,.,0.1,-1.0,7.7,-2.2,.,.
O=C(Nc1ccc([N+](=O)[O-])cc1Cl)c1cc(Cl)ccc1O,-110.2,1.6,-0.3,-1.8,18.8,0.3,.,.
Cc1ccc(-c2csc(NC(=O)c3cccc([N+](=O)[O-])c3)n2)cc1,-3.1,0.1,17.6*,-2.1,2.4,-0.1,12.7*,5.2
Cc1ccc(NC(=O)Cn2nc(-c3ccccc3)nc2-c2ccccc2)c(C)c1,-37.7,-0.5,16.6*,-5.0,-0.8,0.5,1.7,2.8
Cc1ccc2cc(C)c(SCC(=O)Nc3cc(C)on3)nc2c1,-14.5,-1.9,19.9*,11.2,18.0,5.5,6.3,3.3
Cc1cc(NC(=O)COC(=O)c2ccc(C)c(C)c2)no1,-26.1,.,-1.7,0.7,-3.3,2.8,.,.
CCOCCCNC(=O)c1ccc(Cn2c(=O)[nH]c3ccsc3c2=O)cc1,-20.4,-2.3,-0.2,-0.7,9.6,0.0,.,.
COc1cccc(-c2cc(NC(C)=O)c3ncc(-c4ccc(OC)c(OC)c4)n3c2)c1,-0.7,.,16.7*,1.7,6.2,-2.6,10.6*,2.7
Clc1cccc2c1Sc1ccccc1CC2N1CCNCC1 (centres undefined),-0.2,-1.1,2.1,10.5,1.3,1.8,.,.
COc1cc(/C=N/NC(=S)NC2CC3CC2C2C=CCC32)ccc1O (centres undefined),-92.2,3.1,9.9*,-2.1,-16.2,-2.3,5.2,8.2
CCCCCC(=O)NNC1=NCC(Cc2ccccc2)S1 (centres undefined),16.5,0.7,-0.8,-0.8,-4.1,3.3,.,.
COc1cccc(Nc2nc3cc(C)ccc3cc2C)c1,-27.9,.,-1.0,6.4,-4.3,2.3,.,.
NS(=O)(=O)c1ccc(CCNC(=O)Cc2cccs2)cc1,13.1,-2.5,0.6,-5.9,17.0,-1.2,.,.
O=C(O)c1nn(CCOc2ccc(Cl)cc2Cl)c(=O)c2ccccc12,-2.7,3.2,17.7*,-1.1,0.4,1.1,0.5,5.8
CN(C)CCOc1ccc(-c2c(-c3ccsc3)sc3ccccc23)cc1,17.7,.,13.2*,-0.8,11.8,-1.5,22.6*,8.7
SMILES,NR2E3 ag-1,NR2E3 ag-2,MC4R barr agon,NR1D1 modulator,MC4R antag cAMP,PG9 Ab binder,MC4R barr conf,MOR DOR agonist
COC(=O)c1c(NC(=O)CN2CCN(Cc3ccc4c(c3)OCO4)CC2)sc(C)c1C,-3.4,0.3,9.6*,1.0,12.7,-0.1,7.7,12.6
c1ccc(-c2nn3c(-c4ccccc4)nnc3s2)cc1,3.3,0.7,-0.3,15.3,1.1,6.5,.,.
Cc1cccc(NC(=O)C(C)C(=O)c2ccccc2)c1 (centres undefined),-19.4,.,-1.0,5.6,11.8,2.3,.,.
NS(=O)(=O)c1ccc(CCNC(=O)C2CCN(c3ncnc4c3nc3n4CCCCC3)CC2)cc1,-41.0,-2.2,-3.0,1.0,-1.0,-0.1,.,.
COc1ccc(Br)cc1CSC(=N)N,-8.9,-2.2,-2.3,-5.1,-1.9,0.1,.,.
O=C(Nc1ccc(OCc2ccccc2)cc1)c1cccs1,-59.0,2.9,1.8,3.2,1.5,-1.3,.,.
COc1ccc(CNCc2cc3c(C(C)(C)C)nn(-c4ccccc4)c3[nH]c2=O)cc1,1.2,4.4,15.0*,-2.5,10.4,1.2,14.1*,12.1
Cc1cc(NS(=O)(=O)c2ccc(NC(=O)CSc3nc4ncccc4[nH]3)cc2)nc(C)n1,-18.6,0.1,0.5,4.4,3.0,-2.9,.,.
CCc1ccc(Nc2nnc(SCC(=O)NC(=O)c3cccn3C)s2)cc1,-32.9,3.6,19.6*,-0.5,-7.2,-0.6,4.0,12.1
O=C(CCC(=O)OCC(=O)c1ccc(Cl)cc1)NC1CCCCC1,-19.2,1.5,-1.6,-1.7,1.3,-1.6,.,.
CCOc1ccc(CN2CCN(Cc3[nH]c4ccccc4c3C)CC2CCO)cc1 (centres undefined),7.8,4.5,11.7*,0.7,13.6,-3.0,3.0,22.4*
